Results: ChEMBL document CHEMBL1125195, “Novel compounds possessing potent cAMP and cGMP phosphodiesterase inhibitory activity. Synthesis and cardiovascular effects of a series of imidazo[1,2-a]quinoxalinones and imidazo[1,5-a]quinoxalinones and their aza analogues” (J Med Chem, 1991)
Active and inactive are the calls of the source. The calls are words filed in the database; no cut-off is given here.

Key:
[1] = species on record: Canis familiaris; assay: In vitro vascular relaxation in canine mesenteric veins precontracted with phenylephrine.; type: functional; conditions: Canis lupus familiaris, Mesenteric vein
In short: (§1)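 Isolated vessels in warm PSS. Arteries constricted with prostaglandin F2α, veins with phenylephrine. Cumulative drug challenges, each added after relaxation plateaued. Delta force is expressed as % of agonist actual force (total minus basal) and as % of maximal relaxation. EC50 is found by linear interpolation between the points bracketing 50% relaxation. Afterwards tissues were rinsed every 10 min, reconstricted, and challenged with acetylcholine (arteries) or thrombin (veins).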

[2] = In vitro increase in contractile force in ferret papillary muscle strips.; type: functional, Mustela putorius furo, Muscle tissue
In short: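 Ferret papillary muscle; value is drug concentration (μM) giving a 20% rise in contractile force. Mean of at least two determinations, ranges within ±10%. Inotropic effect also tested with 1 μM propranolol co-administered. NR means not reached at 100 μM.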

[3] = Inhibition of crude cAMP phosphodiesterase from canine […]; set-up: species or system Canis lupus familiaris
In short: (§2)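 Crude homogenates: cAMP PDE from canine cardiac tissue, cGMP PDE from canine thoracic aorta. Value is drug concentration (μM) giving 50% inhibition. Mean of at least three determinations, ranges within ±10%.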

[4] = species on record: Canis familiaris; assay: In vitro vascular relaxation in canine coronary arteries precontracted with prostaglandin F2alpha.; type: functional; conditions: Canis lupus familiaris; in short: as §1
[5] = Inhibition of crude cGMP phosphodiesterase from canine thoracic aorta; type: tissue-based, Canis lupus familiaris; in short: as §2
[6] = system: Canis familiaris; assay: (§3) Percent change in left ventricle contractile force in anesthetized dogs after intravenous administration at 3.0 mg/kg; type: functional, Canis lupus familiaris, Heart left ventricle
In short: (§4)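 Anesthetized dogs, drug given intravenously at the stated dose. Percent change recorded in LV dP/dt (contractile force), heart rate and mean arterial pressure. Mean of at least four determinations; LV dP/dt ranges within ±10%.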

[7] = system: Canis familiaris; assay: Percent change in heart rate after intravenous administration in anesthetized dogs at 3.0 mg/kg (NC<10%); type: functional, Canis lupus familiaris; in short: as §4
[8] = system: Canis familiaris; assay: (§5) Percent change in left ventricle contractile force in anesthetized dogs after intravenous administration at 0.3 mg/kg; type: functional, Canis lupus familiaris, Heart left ventricle; in short: as §4
[9] = Inhibition of crude cAMP phosphodiesterase from canine […] (NR = no effect at 100 ug); set-up: species or system Canis lupus familiaris
In short: (§6)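 Crude PDEs from canine tissue homogenates: cAMP enzyme from cardiac tissue, cGMP enzyme from thoracic aorta. Value is drug concentration (μM) causing 50% inhibition. Mean of at least three determinations, ranges within ±10%.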

[10] = system: Canis familiaris; assay: (§7) Percent change in mean arterial blood pressure after intravenous administration in anesthetized dogs at 3.0 mg/kg; type: functional, Canis lupus familiaris; in short: as §4
[11] = species on record: Mustela putorius furo; assay: In vitro increase in contractile force in ferret papillary muscle strips (NR = not reached at 100 ug); type: functional, tissue-based; conditions: Muscle tissue
In short: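 Ferret papillary muscle contractile force measured in vitro; value is drug concentration (μM) giving a 20% rise in contractile force. Inotropic effect also tested with 1 μM propranolol coadministered. Mean of at least two determinations, ranges within ±10%.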

[12] = system: Canis familiaris; assay: Percent change heart rate after intravenous administration in anesthetized dogs at 0.3 mg/kg (NC<10%); type: functional, Canis lupus familiaris; in short: as §4
[13] = system: Canis familiaris; assay: (§8) Percent change in mean arterial blood pressure after intravenous administration in anesthetized dogs at 0.3 mg/kg; type: functional, Canis lupus familiaris; in short: as §4
[14] = Inhibition of crude cGMP phosphodiesterase from canine thoracic aorta (NR = no effect at 100 ug); type: tissue-based, Canis lupus familiaris; in short: as §6
[15] = system: Canis familiaris; assay: (§9) Percent change in left ventricle contractile force in anesthetized dogs after intravenous administration at 1.0 mg/kg; type: functional, Canis lupus familiaris, Heart left ventricle; in short: as §4
[16] = system: Canis familiaris; assay: Percent change heart rate after intravenous administration in anesthetized dogs at 1.0 mg/kg; type: functional, Canis lupus familiaris; in short: as §4
[17] = system: Canis familiaris; assay: (§10) Percent change in mean arterial blood pressure after intravenous administration in anesthetized dogs at 1.0 mg/kg; type: functional, Canis lupus familiaris; in short: as §4
[18] = system: Canis familiaris; assay: Percent change in mean arterial blood pressure after intravenous administration in anesthetized dogs at 0.1 mg/kg; type: functional, Canis lupus familiaris
[19] = system: Canis familiaris; assay: as §5; type: functional, Canis lupus familiaris, Heart left ventricle; remark: listed apart in the source
[20] = system: Canis familiaris; assay: as §10; type: functional, Canis lupus familiaris; remark: listed apart in the source
[21] = system: Canis familiaris; assay: Percent change in heart rate after intravenous administration in anesthetized dogs at 1.0 mg/kg; type: functional, Canis lupus familiaris
[22] = system: Canis familiaris; assay: Percent change in heart rate after intravenous administration in anesthetized dogs at 0.3 mg/kg; type: functional, Canis lupus familiaris
[23] = system: Canis familiaris; assay: Percent change in heart rate after intravenous administration in anesthetized dogs at 0.1 mg/kg (NC<10%); type: functional, organism-based; set-up: dose 0.1 mg/kg; conditions: Canis lupus familiaris
[24] = system: Canis familiaris; assay: as §9; type: functional, Canis lupus familiaris, Heart left ventricle; remark: listed apart in the source
[25] = system: Canis familiaris; assay: Percent change in left ventricle contractile force in anesthetized dogs after intravenous administration at 0.1 mg/kg; type: functional, Canis lupus familiaris, Heart left ventricle
[26] = system: Canis familiaris; assay: as §8; type: functional, Canis lupus familiaris; remark: listed apart in the source
[27] = system: Canis familiaris; assay: Percent change heart rate after intravenous administration in anesthetized dogs at 0.1 mg/kg; type: functional, Canis lupus familiaris
[28] = system: Canis familiaris; assay: (§11) Percent change in mean arterial blood pressure after intravenous administration in anesthetized dogs at 1.0 mg/kg (NC<10%); type: functional, Canis lupus familiaris
[29] = system: Canis familiaris; assay: Percent change in mean arterial blood pressure after intravenous administration in anesthetized dogs at 0.1 mg/kg (NC<10%); type: functional, Canis lupus familiaris
[30] = system: Canis familiaris; assay: as §3; type: functional, Canis lupus familiaris, Heart left ventricle; remark: listed apart in the source
[31] = system: Canis familiaris; assay: as §11; type: functional, organism-based; set-up: dose 1 mg/kg; conditions: Canis lupus familiaris
[32] = system: Canis familiaris; assay: as §7; type: functional, Canis lupus familiaris; remark: listed apart in the source
[33] = system: Canis familiaris; assay: Percent change in heart rate after intravenous administration in anesthetized dogs at 3.0 mg/kg; type: functional, Canis lupus familiaris
[34] = system: Canis familiaris; assay: Percent change in mean arterial blood pressure after intravenous administration in anesthetized dogs at 0.3 mg/kg (NC<10%); type: functional, organism-based; set-up: dose 0.3 mg/kg; conditions: Canis lupus familiaris
[35] = system: Canis familiaris; assay: Percent change in heart rate after intravenous administration in anesthetized dogs at 1.0 mg/kg (NC<10%); type: functional, organism-based; set-up: dose 1 mg/kg; conditions: Canis lupus familiaris
[36] = system: Canis familiaris; assay: Percent change in left ventricle contractile force in anesthetized dogs after intravenous administration at 0.3 mg/kg (NC <10%); type: functional, organism-based; set-up: dose 0.3 mg/kg; conditions: Canis lupus familiaris, Heart left ventricle
[37] = system: Canis familiaris; assay: Percent change in heart rate after intravenous administration in anesthetized dogs at 0.3 mg/kg (NC<10%); type: functional, organism-based; set-up: dose 0.3 mg/kg; conditions: Canis lupus familiaris
[38] = Inhibition of crude cGMP phosphodiesterase from canine thoracic aorta (NR = no effect at 100 uM); type: tissue-based, Canis lupus familiaris; in short: as §2
[39] = system: Canis familiaris; assay: Percent change in heart rate after intravenous administration in anesthetized dogs at 0.1 mg/kg; type: functional, Canis lupus familiaris
[40] = system: Canis familiaris; assay: Percent change in heart rate in anesthetized dogs after intravenous administration at 0.03 mg/kg; type: functional, Canis lupus familiaris
[41] = system: Canis familiaris; assay: Percent change in left ventricle contractile force in anesthetized dogs after intravenous administration at 0.03 mg/kg; type: functional, Canis lupus familiaris, Heart left ventricle
[42] = system: Canis familiaris; assay: Percent change in mean arterial blood pressure after intravenous administration in anesthetized dogs at 0.03 mg/kg (NC<10%); type: functional, organism-based; set-up: dose 0.03 mg/kg; conditions: Canis lupus familiaris
[43] = Inhibition of crude cAMP phosphodiesterase from canine […] (NR = no effect at 100 uM); set-up: species or system Canis lupus familiaris; in short: as §2

SMILES | EC50 [1] [µM] | CFC20 [2] [µM] | IC50 [3] [µM] | EC50 [4] [µM] | IC50 [5] [µM] | further results
CCc1nc(C)c2c(=O)n(C)c3ccccc3n12 | 3.8 | 2.3 | 18 | 12 | 17 | 
O=[N+]([O-])OCC(CO[N+](=O)[O-])O[N+](=O)[O-] [NITROGLYCERIN] | 0.007 |  |  | 0.01 |  | Delta [6]: -17%; Delta [7]: <10%; Delta [8]: -9%; IC50 [9]: Not Active; Delta [10]: -39%; CFC20 [11]: inactive; Delta [12]: <10%; Delta [13]: -20%; IC50 [14]: Not Active; Delta [15]: -14%; Delta [16]: <10%; Delta [17]: -30%
CCc1nc(C)c2c(O)nc3ccc(-n4ccnc4)cc3n12 | 0.4 | 0.6 | 2 | 1.7 | 4 | 
CCc1nc(C)c2c(O)nc3ccc(N4CCOCC4)cc3n12 | 0.05 | 0.5 | 0.8 | 0.7 | 0.9 | 
CCc1ncc2c(O)nc3cccnc3n12 | 0.5 | 0.1 | 1 | 0.3 | 7 | Delta [18]: -17%; Delta [19]: 40%; Delta [20]: -40%; Delta [21]: 50%; Delta [22]: 30%; Delta [23]: <10% change from control; Delta [24]: 76%; Delta [25]: 31%; Delta [26]: -25%
Oc1nc2ccc(-n3ccnc3)cc2n2ccnc12 | 3.1 | 3.1 | 6 | 28 | 13 | 
Cc1nccn1-c1ccc2nc(O)c3cnc(C)n3c2c1 | 1.1 | 1.2 | 6 | 5.5 | 24 | 
CCc1ncc2c(O)nc3ccncc3n12 | 2.2 | 0.3 | 5 | 5.2 | 5 | 
CC(C)Cn1c(=O)n(C)c(=O)c2nc[nH]c21 [ISOBUTYLMETHYLXANTHINE] | 1 | 1.5 | 20 | 5.5 | 28 | Delta [8]: 41%; Delta [27]: 17%; Delta [22]: 32%; Delta [28]: <10%; Delta [25]: 25%; Delta [29]: <10%; Delta [15]: 69%; Delta [16]: 45%; Delta [17]: -18%
Cc1nccn1-c1ccc2nc(O)c3cnc(C)n3c2n1 | 2 | 0.4 | 1 | 24 | 3 | 
CCc1nc(C)c2c(O)nc3ccccc3n12 | 0.8 | 0.2 | 2 | 1.7 | 0.4 | Delta [30]: 135%; Delta [31]: <10% change from control; Delta [32]: -40%; Delta [19]: 39%; Delta [21]: 42%; Delta [22]: 22%; Delta [33]: 65%; Delta [24]: 85%; Delta [34]: <10% change from control
Oc1nc2cccnc2n2ccnc12 | 10 | 2.2 | 44 | 11 | 27 | Delta [35]: <10% change from control; Delta [36]: <10% change from control; Delta [30]: 81%; Delta [31]: <10% change from control; Delta [32]: -40%; Delta [33]: 24%; Delta [24]: 42%; Delta [34]: <10% change from control; Delta [37]: <10% change from control
CCc1nc(C)c2c(N)nc3ccccc3n12 | 3.4 |  | 22 | 11 | 38 | 
Cc1cn2c(n1)c(O)nc1ccccc12 | 0.4 | 11 | 42 | 5.1 | 36 | 
Oc1nc2ccc(-n3ccnc3)nc2n2ccnc12 | 9.3 | 0.5 | 5 | 14 | 39 | 
Oc1nc2ccccc2n2ccnc12 |  | 10 | 49 |  | 44 | 
CCc1ncc2c(O)nc3ccc(-n4ccnc4)cc3n12 | 0.3 | 1.2 | 2 | 5.3 | 3 | 
Cc1[nH]c(=O)c(C#N)cc1-c1ccncc1 [MILRINONE] | 0.7 | 0.5 | 6 | 1.6 |  | IC50 [38]: Not reached; Delta [39]: 20%; Delta [40]: 12%; Delta [18]: -15%; Delta [19]: 82%; Delta [41]: 31%; Delta [22]: 34%; Delta [42]: <10% change from control; Delta [25]: 58%; Delta [26]: -33%
CCc1nc(C)cn1-c1ccc2nc(O)c3c(C)nc(CC)n3c2c1 | 0.1 | 1 | 0.4 | 0.5 | 0.3 | 
CCc1nccn1-c1ncnc2c1nc(O)c1cnc(CC)n12 | 23 |  |  | 59 | 14 | IC50 [43]: Not reached
Cc1ncc2c(O)nc3ccccc3n12 | 2.8 | 2.1 | 16 | 49 | 27 | 
Cc1ncc2c(O)nc3ccc(-n4ccnc4)cc3n12 | 2.8 | 2 | 8 | 30 | 19 | 
